Data as given in ChEMBL document CHEMBL4130436, “Meroterpenoids from a Medicinal Fungus Antrodia cinnamomea” (2017).

How the values were obtained:
A549 = experiment: Growth inhibition of human A549 cells after 48 hrs by SRB assay; type: functional; settings: A549, 48 h
In short: (§1)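 Cells (from ATCC) grown in RPMI-1640 with 10% FBS and penicillin/streptomycin/amphotericin B, 37 °C, 5% CO2. Seeded overnight, then exposed to various compound concentrations for 48 h. A time-zero plate fixed with 10% TCA at dosing. After treatment, cells fixed with 10% TCA, stained with 0.4% SRB in 1% acetic acid, lysed in 10 mM Trizma base, A515 read. GI50 = concentration giving 50% reduction of the control protein increase.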

PC-3 = experiment: Growth inhibition of human PC3 cells after 48 hrs by SRB assay; type: functional; settings: PC-3, 48 h; in short: as §1

Compound | GI50 (A549) | GI50 (PC-3)
COC1=C(OC)[C@H](O)[C@H](C/C=C(\C)CC/C=C(\C)C/C=C/C(C)(C)O)[C@@H](C)C1=O | 23.8 µM | > 30 µM
COC1=C(OC)[C@H](O)[C@H](C/C=C(\C)CC/C=C(\C)C[C@@H]2C[C@@H](C)C(=O)O2)[C@@H](C)C1=O | 14.1 µM | > 30 µM
COC1=C(OC)C(=O)C(C/C=C(\C)CC/C=C(\C)C[C@H](O)C=C(C)C)=C(C)C1=O | > 30 µM | > 30 µM
COC1=CC(=O)C(C/C=C(\C)CC/C=C(\C)CCC=C(C)C)=C(C)C1=O | > 30 µM | > 30 µM
COC1=C(OC)[C@H](OC(C)=O)[C@H](C/C=C(\C)CC/C=C(\C)C[C@H](O)C=C(C)C)[C@@H](C)C1=O | 20.7 µM | > 30 µM
COC1=C[C@H](O)[C@H](C/C=C(\C)CC/C=C(\C)CCC=C(C)C)[C@@H](C)C1=O | 16.4 µM | > 30 µM
COC1=C(OC)[C@H](O)[C@H](C/C=C(\C)CC/C=C(\C)C[C@H](O)/C=C(\C)CO)[C@@H](C)C1=O | 12 µM | > 30 µM
COC1=C(OC)C(=O)C(C/C=C(\C)CC/C=C(\C)CCC=C(C)C)=C(C)C1=O | > 30 µM | > 30 µM
COC1=C(OC)[C@H](OC(C)=O)[C@H](C/C=C(\C)CC/C=C(\C)C[C@H](O)/C=C(\C)C(=O)O)[C@@H](C)C1=O | > 30 µM | > 30 µM
O=c1[nH]cc(F)c(=O)[nH]1 [FLUOROURACIL] | 4.2 µM | 11.7 µM
COC1=C(OC)[C@H](O)[C@H](C/C=C(\C)CC/C=C(\C)CC/C=C(\C)CO)[C@@H](C)C1=O | 8.2 µM | > 30 µM
COc1cc2c(c(C)c1O)C=C[C@](C)(CC/C=C(\C)CCC=C(C)C)O2 | > 30 µM | > 30 µM
COC1=C(OC)[C@H](O)[C@H](C/C=C(\C)CC/C=C(\C)C[C@H](O)C=C(C)C)[C@@H](C)C1=O | 9.6 µM | > 30 µM
COC1=C(OC)[C@H](O)[C@H](C/C=C(\C)CC/C=C(\C)CCC=C(C)C)[C@@H](C)C1=O [ANTROQUINONOL] | 5.7 µM | 13.5 µM
COC1=C(OC)[C@H](OC(C)=O)[C@H](C/C=C(\C)CC/C=C(\C)C[C@H](O)/C=C(\C)CO)[C@@H](C)C1=O | 29 µM | > 30 µM
COC1=C(OC)[C@H](O)[C@H](C/C=C(\C)CC/C=C(\C)CCCC(C)CO)[C@@H](C)C1=O (stereo not given in full) | 7.1 µM | > 30 µM
COC1=C(O)[C@H](O)[C@H](C/C=C(\C)CC/C=C(\C)C[C@H](O)/C=C(\C)CO)[C@@H](C)C1=O | > 30 µM | > 30 µM
COC1=C[C@H](O)[C@H](C/C=C(\C)CC/C=C(\C)C[C@@H]2C[C@@H](C)C(=O)O2)[C@@H](C)C1=O | > 30 µM | > 30 µM
COC1=C[C@H](O)[C@H](C/C=C(\C)CC/C=C(\C)C[C@H](O)/C=C(\C)CO)[C@@H](C)C1=O | > 30 µM | > 30 µM
COC1=C(OC)[C@H](OC(C)=O)[C@H](C/C=C(\C)CC/C=C(\C)C[C@@H]2C[C@@H](C)C(=O)O2)[C@@H](C)C1=O | 11.3 µM | > 30 µM
